Experimental data of several laboratories.
Target: Receptor tyrosine-protein kinase erbB-4 (ERBB4, Homo sapiens, UniProt Q15303)

With `O=C(CSc1nc2nccnc2c(=O)n1CCc1ccccc1)Nc1nccs1` the inhibition was -4% (enzyme activity, inhibitor; 10 µM).
The remaining binding of `CC(C)CC(=O)N1CCc2nc(-c3ccc(Br)cc3)nc(N(C)Cc3ccccc3)c2C1` is reported as 94% (cell-free assay, competition with immobilised ligand; 0.1 µM).
`O=C(Nc1nccs1)C(c1cc(F)ccc1O)N1Cc2ccccc2C1=O` (stereo not drawn) gave an inhibition of 16% (enzyme activity, inhibitor; 1 µM).
`CNCc1ccccc1-c1csc([C@H](C)Nc2nc(C)nc3cc(OC)c(OC)cc23)c1` gave a remaining binding of 100% (cell-free assay, competition with immobilised ligand; 1 µM).
`Cc1ccc(NC(=O)c2ccc(CN3CCN(C)CC3)cc2)cc1Nc1nc(-c2cccnc2)cs1` has a remaining signal of 93.5% (cell-free assay; 0.5 µM).
`O=C(Nc1cccnn1)N1CCC(=Cc2cccc(Oc3ccc(C(F)(F)F)cn3)c2)CC1` gave a remaining binding of 100% (cell-free assay, competition with immobilised ligand; 1 µM).
For `Cc1ccc(Nc2nccc(N(C)c3ccc4c(C)n(C)nc4c3)n2)cc1S(N)(=O)=O`, the inhibition was -9% (enzyme activity, inhibitor; 0.3 µM).
With `CCCOc1ccc([C@@H]2[C@@H](C(=O)O)[C@H](c3ccc4c(c3)OCO4)CN2CC(=O)Nc2c(CC)cccc2CC)cc1` the remaining binding was 100% (cell-free assay, competition with immobilised ligand; 1 µM).
With `Cc1ccc(NC(=O)c2ccc(C)c(C(F)(F)F)c2)cc1C#Cc1nn(C2CCC(O)CC2)c2ncnc(N)c12` (stereo not drawn) the remaining signal was -3% (cell-free assay; 10 µM).
`Nc1ncnc2occ(-c3ccc(NC(=O)Nc4cc(C(F)(F)F)ccc4F)cc3)c12` gave a remaining signal of 57% (cell-free assay, inhibitor; 20 µM).
The inhibition of `CCCS(=O)(=O)Nc1ccc(F)c(C(=O)c2c[nH]c3ncc(-c4ccc(Cl)cc4)cc23)c1F` is reported as less than 10% (enzyme activity, inhibitor; 1 µM).
With `COc1cc(Cl)c(C(=O)N[C@@H](CN[C@H]2CC[C@@H](N)CC2)Cc2ccc(C#N)cc2)cc1-c1ccc(CN[C@H](C)c2ccc(C)cc2)o1` the remaining activity was 99% (enzyme activity, inhibitor; 1 µM).
`CCN(CC)c1ccc(C2=NNC(=O)CC2C)cc1[N+](=O)[O-]` (stereo not drawn) has a remaining activity of 94% (enzyme activity, inhibitor; 10 µM).
For `CC(C)(C)c1nc2c(s1)c1nc(N)ncc1c1ccc(NS(=O)(=O)c3c(F)cccc3F)c(F)c12`, the remaining activity was 80% (enzyme activity, inhibitor, radiometric; 1 µM).
`O=C1NC(=O)c2cc(Nc3ccc(F)cc3)c(Nc3ccc(F)cc3)cc21` gave a remaining signal of 99.4% (cell-free assay; 0.5 µM).
With `Oc1cccc(-c2nc(N3CCOCC3)c3oc4ncccc4c3n2)c1` the remaining activity was 114% (enzyme activity, inhibitor; 10 µM).
`NS(=O)(=O)c1cc(NC(=O)C2(c3ccccc3Cl)CC2)ccc1Oc1cccc(Cl)c1` gave a remaining binding of 75% (cell-free assay, competition with immobilised ligand; 1 µM).
For `CCN(CC)CCNC(=O)c1c(C)[nH]c(/C=C2\C(=O)Nc3ccc(F)cc32)c1C`, the remaining signal was 94.8% (cell-free assay; 0.5 µM).
With `CC(=O)c1c(NS(C)(=O)=O)c2cc(-c3ccc(Cl)cc3)c(-c3ccc(Cl)cc3Cl)nc2n(C)c1=O` the remaining binding was 100% (cell-free assay, competition with immobilised ligand; 1 µM).
`COc1cc(/C=C/C(=O)CC(=O)/C=C/c2ccc(O)c(OC)c2)ccc1O` gave an activity vs control of 71% (enzyme activity, inhibitor; 1 µM).
The remaining activity of `COc1cc(Nc2cnc(C#N)c(O[C@H](C)CN(C)C)n2)ncc1-c1cnn(C)c1` is reported as 94% (enzyme activity, inhibitor, radiometric; 10 µM).
The remaining binding of `CO[C@@H](C)c1c(Nc2ccc([C@H](N(C)C(=O)C3CCS(=O)(=O)CC3)C(F)(F)F)cc2)cnc2cc(Cl)nn12` is reported as 84% (cell-free assay, competition with immobilised ligand; 1 µM).
For `Cc1cc(NC(=O)c2cccc3cc(-c4cccc5[nH]nc(N)c45)ccc23)ccc1F`, the activity vs control was 102% (enzyme activity, inhibitor; 0.1 µM).
For `O=C1Nc2ccc(Cl)cc2C1=Cc1cc(Cl)c(O)c(Cl)c1`, the remaining signal was 94.2% (cell-free assay; 0.5 µM).
The remaining binding of `O=C(O)[C@H]1[C@H](Cn2nnc3ccccc3c2=O)CC[C@@H]1C(=O)c1ccc(OCCC2CCOCC2)cc1` is reported as 89% (cell-free assay, competition with immobilised ligand; 1 µM).
With `COc1cc2ncnc(Nc3ccc(Oc4ccccc4)c(C)c3C)c2cc1OC` the inhibition was 89% (enzyme activity, inhibitor; 1 µM).
With `CN1CC(Oc2cnc(C#N)cc2-c2ccn3nc(NC(=O)C4CC4)cc3c2)C1` the inhibition was -2% (enzyme activity, inhibitor; 1 µM).
